A short description of experiment [1]: reducers of endogenous Her2 protein level, primary screen, SKBR3 breast tumor cells, AlphaScreen, ATP viability (AID 461).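 On Her2 level: lower value means less Her2 protein in the cells.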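 On viability: percent of carrier control wells set as 100% viability.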 To be noted: 18-24 h, measured here: SKBR3 viability, ATP luminescence, at 10 µM. In general terms: In Alpha technology, singlet oxygen from a donor bead excites a nearby acceptor bead.
Experiment [2] concerns the target Receptor tyrosine-protein kinase erbB-2 (Homo sapiens) (UniProt P04626). The description is as above. To be noted: 18-24 h, at 10 µM, stronger effect = lower value.
Experiment [3] can be described thus: SK-BR-3 cell growth inhibitors, pilot screen, 24 h, human (AID 572;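 active means viability at or below 10% of carrier control in both of two separate runs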;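 further: compound exposure lasted between 18 and 24 h rather than exactly 24 h; 100% = carrier-treated control wells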). The following applies: SK-BR-3 viability, CellTiter-Glo luminescence, at 10 µM, stronger effect = lower value. Background: In ATP-based viability assays light output follows the ATP content of the culture.
Experiment [4] in a line: HUVEC growth inhibition – cell-based, human, primary screen (AID 575;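 active means viability at or below 30% in both replicate assays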;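 further: 100% = median of untreated cell wells with 0.1% DMSO on each plate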). To be noted: HUVEC proliferation, CellTiter-Glo luminescence, 72 h; at 10 µM; stronger effect = lower value. In a few lines: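 System: primary human umbilical vein endothelial cells; Quantity: 1250 endothelial cells in each well; Buffer or medium: supplemented EBM, 2% fetal bovine serum; Doses: one dose, 10 µM final, 0.1% DMSO; Incubation: 72 h compound incubation; Technique: ATP-based CellTiter-Glo luminescent read; Evaluation: percent of median DMSO-control luminescence; Controls: vehicle and MePR control wells.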

Experiment [5] in a line: growth inhibitors of H69AR lung tumor, primary screen, human, duplicate replicates (AID 580;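 active means viability at or under a set limit in both replicates, limit being median viability minus 3 SD, cut at about 48% in these data, passing the limit was not always enough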;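 further: 100% = mean luminescence of untreated wells and 0% = no signal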). To be noted: H69AR lung tumor cells viability, ATP luminescence, 72 h; at 10 µM; stronger effect = lower value.
The nature of experiment [6]: reversal of MRP1-mediated doxorubicin resistance, pilot screen, H69AR cells, doxorubicin co-treatment (AID 601;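 active means viability loss from added drug above about 55%, and viability with drug at most 40%, in both replicates, limit read from the data, passing the limit was not always enough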). To be noted: CellTiter-Glo, 72 h, at 10 µM; for differential viability (reversal): stronger effect = higher value.
Experiment [7] in a line: 384-well plate pilot, post-Golgi transport modulator project, inhibition of yeast transport mutant growth (AID 636; in the data active means inhibition above about 31%). The following applies: absorbance 615 nm, about 18 h, stronger effect = higher value.
Experiment [8] is described as follows: growth suppression of yeast trafficking mutant, preliminary HTS, modulators of trafficking downstream of Golgi apparatus project, 1536-format plate, OD 615 nm (AID 637; in the data active means inhibition above about 30%). The following applies: yeast transport mutant growth, absorbance 615 nm, 18 h; stronger effect = higher value.
Where [9] appears, read: H69AR cells + 2 uM doxorubicin, measured here: viability with 2 uM doxorubicin, stronger effect = lower value.
Setting [10] is: H69AR cells, compound alone cytotoxicity.

The results in this text go back to PubChem BioAssay.

Active and inactive are the calls of the source.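 How the source made its calls, unless noted: active means Her2 level under about 52% in both replicate screens, with viability over 70% of control (limit read from the data); inconclusive means Her2 under the limit in one screen only, or viability under 70%; inactive means Her2 level above the set limit.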

Chain of Receptor tyrosine-protein kinase erbB-2 (Homo sapiens) (P04626 whole entry, looked up): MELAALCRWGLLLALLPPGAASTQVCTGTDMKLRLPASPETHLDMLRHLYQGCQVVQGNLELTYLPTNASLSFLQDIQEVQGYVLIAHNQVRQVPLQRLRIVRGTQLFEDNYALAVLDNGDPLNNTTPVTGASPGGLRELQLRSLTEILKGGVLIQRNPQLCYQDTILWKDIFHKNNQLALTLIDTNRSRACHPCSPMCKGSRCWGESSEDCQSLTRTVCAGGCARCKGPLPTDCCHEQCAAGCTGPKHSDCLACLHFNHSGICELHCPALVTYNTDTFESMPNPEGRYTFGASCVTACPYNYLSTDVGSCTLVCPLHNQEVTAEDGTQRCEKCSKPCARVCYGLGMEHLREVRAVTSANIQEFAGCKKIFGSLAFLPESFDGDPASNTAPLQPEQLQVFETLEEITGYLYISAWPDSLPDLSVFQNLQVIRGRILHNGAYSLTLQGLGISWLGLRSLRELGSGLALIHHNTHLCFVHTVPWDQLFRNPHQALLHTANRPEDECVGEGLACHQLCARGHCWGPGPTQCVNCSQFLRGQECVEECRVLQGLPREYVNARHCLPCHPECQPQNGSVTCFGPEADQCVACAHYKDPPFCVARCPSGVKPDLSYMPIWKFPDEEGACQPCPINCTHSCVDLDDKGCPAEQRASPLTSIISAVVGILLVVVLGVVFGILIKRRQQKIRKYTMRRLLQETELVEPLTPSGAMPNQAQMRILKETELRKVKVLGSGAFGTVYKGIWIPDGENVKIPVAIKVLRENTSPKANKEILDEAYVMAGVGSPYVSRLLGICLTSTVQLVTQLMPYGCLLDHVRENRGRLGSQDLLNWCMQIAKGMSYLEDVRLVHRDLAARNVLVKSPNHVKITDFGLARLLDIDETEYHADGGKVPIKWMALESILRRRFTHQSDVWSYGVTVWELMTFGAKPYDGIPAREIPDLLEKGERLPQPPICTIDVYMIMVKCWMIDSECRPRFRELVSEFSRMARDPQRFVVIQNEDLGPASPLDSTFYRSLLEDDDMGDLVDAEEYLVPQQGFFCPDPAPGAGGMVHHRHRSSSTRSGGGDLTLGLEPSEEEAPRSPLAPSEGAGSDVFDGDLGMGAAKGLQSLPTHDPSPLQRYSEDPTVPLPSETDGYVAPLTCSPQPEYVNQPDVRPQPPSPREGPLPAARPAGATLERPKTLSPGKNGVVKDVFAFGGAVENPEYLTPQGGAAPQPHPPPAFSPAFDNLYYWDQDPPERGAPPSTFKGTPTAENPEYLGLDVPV

Usually viability stands for a read-out of living cells in per cent, often relative to untreated cells. For orientation: inhibition means the change of the read-out against control, counted positive when it falls. For the compound `O=S(=O)(NCc1ccco1)c1cccc2cccnc12`, the viability was 105% in experiment [1]; 105% (inactive) in experiment [3]; 89.7% (inactive) in experiment [4]; 79% (inactive) in experiment [5]; 88.5% in experiment [6] (setting [9]); 79% in experiment [6] (setting [10]). The Her2 level in experiment [2] was 93.5% (inactive). Besides, in experiment [6] (H69AR cells + 2 uM doxorubicin), the differential viability (reversal) was -9.52% (inactive). Besides, the inhibition in experiment [7] was -1.18% (inactive); in experiment [8], -1.45% (inactive).
`COc1cccc(OCC(O)CN2CCN(CCO)CC2)c1` (stereo not given): the viability in experiment [1] is 92.5%; in experiment [3], 92.5% (inactive); in experiment [4] it was 101% (inactive); in experiment [5], 93.2% (inactive); in experiment [6] (setting [9]) it was 91.6%; in experiment [6] (setting [10]), 93.2%. Besides, the Her2 level in experiment [2] is 96% (inactive). Also, the differential viability (reversal) in experiment [6] (H69AR cells + 2 uM doxorubicin) was 1.65% (inactive). Further, the results for the inhibition in experiment [7] and in experiment [8] were 1.18% (inactive) and 6.39% (inactive), respectively.
Regarding `O=C(CCSc1ccccc1)N1CCOCC1`, the viability in experiment [1] is 94%; in experiment [3] it was 94% (inactive); in experiment [4], 96.7% (inactive); in experiment [5] it was 93.5% (inactive); in experiment [6] (setting [9]) it was 94.4%; in experiment [6] (setting [10]) it was 93.5%. Also, the Her2 level in experiment [2] was 98.5% (inactive). Besides, the differential viability (reversal) in experiment [6] (H69AR cells + 2 uM doxorubicin) is -0.87% (inactive). Also, the inhibition in experiment [7] is -5.39% (inactive); in experiment [8], -2.13% (inactive).
Take `Cc1oc2c(CN3CCOCC3)c(O)ccc2c(=O)c1-c1ccc(Br)cc1`: the viability in experiment [1] is 85%; in experiment [3], 85% (inactive); in experiment [4], 91.8% (inactive); in experiment [5] it was 90.4% (inactive); in experiment [6] (setting [9]), 86%; in experiment [6] (setting [10]), 90.4%. In addition, in experiment [2], the Her2 level is 114% (inactive). Besides, in experiment [6] (H69AR cells + 2 uM doxorubicin), the differential viability (reversal) is 4.38% (inactive). The inhibition in experiment [7] is -0.91% (inactive); in experiment [8], -2.67% (inactive).
Consider `O=C(Cn1ccc2ccccc2c1=O)NCCC(=O)N1CCN(C(=O)c2ccco2)CC1`, for which the viability in experiment [1] was 89.5%; in experiment [3], 89.5% (inactive); in experiment [4], 102% (inactive); in experiment [5], 98.1% (inactive); in experiment [6] (setting [9]) it was 91.4%; in experiment [6] (setting [10]), 98.1%. For the same compound, the Her2 level in experiment [2] is 109% (inactive). In addition, the differential viability (reversal) in experiment [6] (H69AR cells + 2 uM doxorubicin) is 6.74% (inactive). Also, the values for the inhibition in experiment [7] and in experiment [8] were -1.6% (inactive) and -2.3% (inactive), respectively.
For `CCN(CC)CC(C)CNC(=O)CC(C(=O)N1CCc2ccccc21)n1ccnc1` (stereo not given), the viability in experiment [1] is 88.5%; in experiment [3], 88.5% (inactive); in experiment [4], 104% (inactive); in experiment [5], 95.9% (inactive); in experiment [6] (setting [9]) it was 104%; in experiment [6] (setting [10]), 95.9%. Besides, the Her2 level in experiment [2] was 106% (inactive). The differential viability (reversal) in experiment [6] (H69AR cells + 2 uM doxorubicin) was -7.88% (inactive). Further, the inhibition is 0.52% (inactive) in experiment [7] and -9.34% (inactive) in experiment [8].
In the case of `CC1(C)OC(=O)C(=CNc2ccccc2)C(=O)O1`, the viability in experiment [1] was 98%; in experiment [3], 98% (inactive); in experiment [4] it was 98.7% (inactive); in experiment [5] it was 108% (inactive); in experiment [6] (setting [9]) it was 97.2%; in experiment [6] (setting [10]), 108%. In addition, the Her2 level in experiment [2] was 94% (inactive). The differential viability (reversal) in experiment [6] (H69AR cells + 2 uM doxorubicin) is 10.9% (inactive). The inhibition in experiment [7] is 0.39% (inactive); in experiment [8], 0.18% (inactive).
`CC(C)[C@H](NC(=O)[C@@H]1CSCN1C(=O)OC(C)(C)C)C(=O)NCC1CCC(C(=O)O)CC1` (stereo not given in full): the viability was 105% in experiment [1]; 105% (inactive) in experiment [3]; 113% (inactive) in experiment [4]; 102% (inactive) in experiment [5]; 99.3% in experiment [6] (setting [9]); 102% in experiment [6] (setting [10]). Further, the Her2 level in experiment [2] is 104% (inactive). In addition, the differential viability (reversal) in experiment [6] (H69AR cells + 2 uM doxorubicin) was 2.67% (inactive). The inhibition in experiment [7] is -3.33% (inactive); in experiment [8], -3.23% (inactive).
Take `Cc1cc2n(n1)C(c1ccccc1)Nc1ccccc1-2` (stereo not given): the viability is 97% in experiment [1]; 97% (inactive) in experiment [3]; 77.1% (inactive) in experiment [4]; 90.7% (inactive) in experiment [5]; 89.1% in experiment [6] (setting [9]); 90.7% in experiment [6] (setting [10]). Further, the Her2 level in experiment [2] is 104% (inactive). For the same compound, the differential viability (reversal) in experiment [6] (H69AR cells + 2 uM doxorubicin) was 1.64% (inactive). The values for the inhibition in experiment [7] and in experiment [8] were -6% (inactive) and -6.13% (inactive), respectively.
In the case of `CN(C)S(=O)(=O)c1ccc(Oc2ccc(S(=O)(=O)N(C)C)cc2)cc1`, the viability in experiment [1] was 80.5%; in experiment [3], 80.5% (inactive); in experiment [4], 54.4% (inactive); in experiment [5] it was 93.8% (inactive); in experiment [6] (setting [9]) it was 94.6%; in experiment [6] (setting [10]) it was 93.8%. The Her2 level in experiment [2] was 96.5% (inactive). Further, the differential viability (reversal) in experiment [6] (H69AR cells + 2 uM doxorubicin) is -0.755% (inactive). The results for the inhibition in experiment [7] and in experiment [8] were -2.4% (inactive) and -7.14% (inactive), respectively.
Consider `Cn1cnc(S(=O)(=O)NCc2cccs2)c1`, for which the viability in experiment [1] was 102%; in experiment [3] it was 102% (inactive); in experiment [4] it was 96.5% (inactive); in experiment [5] it was 95.5% (inactive); in experiment [6] (setting [9]), 87.8%; in experiment [6] (setting [10]), 95.5%. The Her2 level in experiment [2] was 102% (inactive). Further, the differential viability (reversal) in experiment [6] (H69AR cells + 2 uM doxorubicin) was 7.67% (inactive). Moreover, the inhibition in experiment [7] was 0.68% (inactive); in experiment [8], -1.9% (inactive).
For `N/C(=N/O)c1nc(N2CCCC2)nc(N(c2ccccc2)c2ccccc2)n1`, the viability in experiment [1] is 108%; in experiment [3], 108% (inactive); in experiment [4], 75.9% (inactive); in experiment [5], 65.2% (inactive); in experiment [6] (setting [9]), 59.4%; in experiment [6] (setting [10]) it was 65.2%. The Her2 level in experiment [2] was 93.5% (inactive). In addition, the differential viability (reversal) in experiment [6] (H69AR cells + 2 uM doxorubicin) is 5.79% (inactive). Besides, the figures for the inhibition in experiment [7] and in experiment [8] were -6.62% (inactive) and 3.17% (inactive), respectively.
Consider `Cc1cnc(-c2nnc(N(C)C(=O)C3CCOC3)s2)cn1` (stereo not given), for which the viability in experiment [1] was 90.5%; in experiment [3], 90.5% (inactive); in experiment [4], 98.2% (inactive); in experiment [5] it was 101% (inactive); in experiment [6] (setting [9]), 84.4%; in experiment [6] (setting [10]) it was 101%. In addition, in experiment [2], the Her2 level was 89.5% (inactive). Further, the differential viability (reversal) in experiment [6] (H69AR cells + 2 uM doxorubicin) is 17% (inactive). The inhibition was -1.45% (inactive) in experiment [7] and -10.9% (inactive) in experiment [8].
`COc1ccc2[nH]c(=O)c(CN(C(=O)c3ccncc3)C(C)C)cc2c1`: the viability in experiment [1] is 96%; in experiment [3], 96% (inactive); in experiment [4], 113% (inactive); in experiment [5] it was 98.5% (inactive); in experiment [6] (setting [9]), 94.2%; in experiment [6] (setting [10]), 98.5%. For the same compound, in experiment [2], the Her2 level is 108% (inactive). The differential viability (reversal) in experiment [6] (H69AR cells + 2 uM doxorubicin) is 4.29% (inactive). In addition, the inhibition in experiment [7] was -3.12% (inactive); in experiment [8], 4% (inactive).
